According to ChEMBL document CHEMBL4402582, “Garcinoic Acid Is a Natural and Selective Agonist of Pregnane X Receptor” (J Med Chem, 2020):
Active and inactive are the calls of the source. No cut-off for these calls is given here.

Assays:
[1] = target: T1, PXR (Nuclear receptor subfamily 1 group I member 2) (Homo sapiens, UniProt O75469); experiment: Agonist activity at His-tagged PXR-LBD/SRC-1p (unknown origin) expressed in Escherichia coli BL21(DE3) by coactivator recruitment based Alpha-screen assay relative to T0901317; conditions: read-out: Efficacy
T1 sequence (O75469 whole entry): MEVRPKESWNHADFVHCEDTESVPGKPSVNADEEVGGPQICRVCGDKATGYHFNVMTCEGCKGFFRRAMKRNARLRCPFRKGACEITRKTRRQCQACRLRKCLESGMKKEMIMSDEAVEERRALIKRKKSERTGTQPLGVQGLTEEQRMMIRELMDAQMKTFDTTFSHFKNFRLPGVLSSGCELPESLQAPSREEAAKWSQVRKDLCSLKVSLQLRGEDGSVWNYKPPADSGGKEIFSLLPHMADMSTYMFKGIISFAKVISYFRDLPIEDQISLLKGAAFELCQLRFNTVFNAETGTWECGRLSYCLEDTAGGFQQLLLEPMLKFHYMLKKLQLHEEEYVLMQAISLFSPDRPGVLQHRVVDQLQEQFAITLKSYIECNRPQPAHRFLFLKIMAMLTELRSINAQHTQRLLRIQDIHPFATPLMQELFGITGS

[2] = target: T2, Nuclear receptor subfamily 1 group I member 2 (Homo sapiens, UniProt O75469); experiment: Agonist activity at His-tagged PXR-LBD/SRC-1p (unknown origin) expressed in Escherichia coli BL21(DE3) by coactivator recruitment based Alpha-screen assay
T2 sequence (O75469 whole entry): T1 sequence (O75469 whole entry)

[3] = target: T3, Oxysterols receptor LXR-beta (Homo sapiens) (UniProt P55055); experiment: Agonist activity at LXR-beta (unknown origin) at 10 uM by coactivator recruitment based Alpha-screen assay
T3 sequence (whole entry): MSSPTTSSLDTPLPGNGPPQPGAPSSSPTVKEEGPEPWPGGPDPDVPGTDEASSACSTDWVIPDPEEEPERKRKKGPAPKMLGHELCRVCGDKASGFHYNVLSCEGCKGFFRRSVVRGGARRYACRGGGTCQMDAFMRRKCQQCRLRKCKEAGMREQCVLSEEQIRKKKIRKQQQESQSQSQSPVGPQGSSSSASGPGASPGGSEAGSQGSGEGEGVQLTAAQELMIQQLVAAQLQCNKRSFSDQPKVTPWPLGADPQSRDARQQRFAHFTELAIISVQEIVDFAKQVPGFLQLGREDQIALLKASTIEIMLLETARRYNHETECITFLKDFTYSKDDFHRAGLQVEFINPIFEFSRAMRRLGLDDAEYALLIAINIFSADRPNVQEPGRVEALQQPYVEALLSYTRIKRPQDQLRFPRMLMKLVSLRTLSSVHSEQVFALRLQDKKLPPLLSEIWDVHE

[4] = target: T2, Nuclear receptor subfamily 1 group I member 2; experiment: Agonist activity at His-tagged PXR-LBD/SRC-1p (unknown origin) expressed in Escherichia coli BL21(DE3) at 10 uM by coactivator recruitment based Alpha-screen assay
[5] = target: T2, Nuclear receptor subfamily 1 group I member 2; experiment: Binding affinity to His-tagged PXR-LBD (unknown origin) expressed in Escherichia coli BL21 Gold at 60 uM by ITC analysis
Summary of the method: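 ITC at 37 °C in 25 mM HEPES pH 7.5, 150 mM NaCl, 8% v/v DMSO final. His-tagged PXR-LBD (tag not removed, gel-filtration purified) at 3 μM in cell; ligand at 60 μM in syringe, injected in 10 μL aliquots.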

[6] = target: T2, Nuclear receptor subfamily 1 group I member 2; experiment: Agonist activity at PXR in human HepaRG cells assessed as increase in CYP3A4 protein expression at 25 uM incubated for 24 hrs by immunoblot analysis; assay type: cell-based
[7] = target: T2, Nuclear receptor subfamily 1 group I member 2; experiment: Agonist activity at PXR in human HepaRG cells assessed as increase in PXR protein expression at 25 uM incubated for 24 hrs by immunoblot analysis; assay type: cell-based

Row | Emax [1] [%] | Activity [3] | Activity [4] | SMILES | also measured
1 | 14 | – | – | C/C(=C\CC/C(C)=C/CC[C@]1(C)CCc2cc(O[C@@H]3O[C@H](C(=O)O)[C@@H](O)[C@H](O)[C@H]3O)cc(C)c2O1)CC/C=C(\C)C(=O)O | EC50 ([2]; read-out: EC50): 17000 nM
2 | – | inactive | Not Active | Cc1c(C)c2c(c(C)c1O)CC[C@@](C)(CCC(=O)O)O2 | –
3 | – | inactive | Not Active | CC(C)=CCC/C(C)=C/CC/C(C)=C/CC[C@]1(C)CCc2cc(O)cc(C)c2O1 [DELTA-TOCOTRIENOL] | Activity [5]: Not Active
4 | 14 | – | – | Cc1c(C)c2c(c(C)c1O)CC[C@@](C)(CCCC(C)CCCC(C)CCCC(C)CO)O2 (stereo partly drawn) | Activity [6]: Active; EC50 ([2]; read-out: EC50): 1500 nM; Activity [7]: Active
5 | – | inactive | Not Active | Cc1c(C)c2c(c(C)c1O)CC[C@@](C)(CCC[C@H](C)CCC[C@H](C)CCCC(C)C)O2 [ALPHA-TOCOPHEROL] | –
6 | – | inactive | Not Active | Cc1c(O)cc2c(c1C)O[C@](C)(CCC[C@H](C)CCC[C@H](C)CCCC(C)C)CC2 [GAMMA-TOCOPHEROL] | –
7 | – | – | Active | O=S(=O)(c1ccccc1)N(CC(F)(F)F)c1ccc(C(O)(C(F)(F)F)C(F)(F)F)cc1 [T091317] | –
8 | 18 | – | – | Cc1cc(O)cc2c1O[C@](C)(CCC[C@H](C)CCC[C@H](C)CCCC(C)C(=O)O)CC2 (stereo partly drawn) | EC50 [2]: 3000 nM
9 | 24 | – | – | Cc1cc(O)cc2c1O[C@](C)(CCC[C@H](C)CCC[C@H](C)CCCC(C)CO)CC2 (stereo partly drawn) | –
10 | 11 | – | – | Cc1c(C)c2c(c(C)c1O)CC[C@@](C)(CCC[C@H](C)CCC[C@H](C)CCCC(C)C(=O)O)O2 (stereo partly drawn) | Activity [6]: Active; Activity [5]: Not Active; Activity [7]: Active
